SMILES strings stand for the structures.

The series can be described thus: Toxicity liver stage against HepG2, at 10uM. More on the design: test concentration 10 uM, cell line HepG2-A16-CD81EGFP. The class given is cell-based. Conditions: human, HepG2-A16-CD81EGFP cells; read-out: INHIBITION
A digest of the protocol: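 Uninfected HepG2-A16-CD81EGFP cells, 3 × 10^3 per well, 1536-well, plated on prespotted compound at 10 μM final, parasite-free screening media added to match infected plates; puromycin 10 μM positive, DMSO 0.5% negative; run in parallel with 48 h PbLuc assay at 37 °C, 5% CO2; viability by CellTiter-Glo luminescence, normalized to controls.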
Turning to `CN(CCOc1cccc(Cl)c1)Cc1nnc(C(C)(C)C)o1`, the cytotoxicity at 10 µM turned out to be 8.65%. Take `NC(=O)CN1CCCN(C(=O)c2ccn(-c3ccc(F)cc3)n2)CC1`: the cytotoxicity at 10 µM is -5.69%.

For `Cc1nc(C)n(CC2CCCN2CCCc2nc3ccccc3o2)n1` (configuration not stated), the cytotoxicity at 10 µM is -8.58%. Take `COC(=O)c1ccoc1CN(C)CC(=O)N(C)C`: the cytotoxicity at 10 µM came to 3.39%. For the compound `CCOC(=O)C1CCN(C(=O)c2cc(Br)ccc2-n2cnnn2)CC1`, the cytotoxicity at 10 µM was -2.41%. Under `NC(=O)c1cc2c(nc1CC1CCCCO1)CCC2` (configuration not stated) stands -5.4%; under `Nc1nnc(CCCn2nnc(-c3ccccc3F)n2)s1`, -1.67%; under `Cn1ccc2c(C(=O)NCCCN3CCOCC3)cccc21`, -0.452%. Take `CC(C)(C)C(=O)CN1Cc2ccccc2NCCC1=O`: the cytotoxicity at 10 µM was -3.19%.

Consider `O=C(CCCN1CCCCC1)NC(C(=O)O)c1ccc(Cl)cc1` (configuration not stated), for which the cytotoxicity at 10 µM is -2.33%. For the compound `Cc1nc(CNc2ccccc2CCC(F)(F)F)cs1`, the cytotoxicity at 10 µM is -8.47%. As for `CCN1CCc2cc(-c3cncn3CCNC3CCS(=O)(=O)C3)ccc21` (configuration not stated), the cytotoxicity at 10 µM was -1.59%. Consider `CN(C(=O)Cn1nc(-c2ccc(F)cc2)oc1=O)C1CCS(=O)(=O)C1` (configuration not stated), for which the cytotoxicity at 10 µM amounted to 10.7%. `CC1(C)CNC(=O)c2nc(-c3nnn[nH]3)[nH]c2C1`: the cytotoxicity at 10 µM was -5.69%.

For the compound `c1cc(CCNc2ccc(CC3CCNC3)cn2)ccn1` (configuration not stated), the cytotoxicity at 10 µM was 3.09%. Take `CCOCC1CC2(CCN(C(=O)c3ncccn3)CC2)CO1` (configuration not stated): the cytotoxicity at 10 µM amounted to 4.93%. `CSc1nnc(CC2CCN(C(=O)CCc3cccnc3)CC2)n1C`: the cytotoxicity at 10 µM is -43.5%. On to `CC(C)Oc1ccc(CNC(=O)c2cc(C(N)=O)cs2)cc1F`, for which the cytotoxicity at 10 µM came out at 12.6%. In the case of `CC(C)N1CCc2c(c(COc3cccnc3)nn2CC2CC2)C1`, the cytotoxicity at 10 µM turned out to be 6.49%. Consider `c1ccc(COC[C@@H]2CCC[C@]23CN(Cc2nccs2)CCO3)nc1`, for which the cytotoxicity at 10 µM was -65.4%. As for `CCc1nc(C2CCCN2CCCS(=O)(=O)c2ccccc2)no1` (configuration not stated), the cytotoxicity at 10 µM was -6.15%. Consider `Cn1c(C(=O)Nc2nc[nH]n2)cc2ccccc21`, for which the cytotoxicity at 10 µM stood at 1.24%.

Take `O=S(=O)(Nc1cnc(N2CCCC2)nc1)c1ccc(F)cc1F`: the cytotoxicity at 10 µM is -14.4%. In the case of `Clc1snnc1CN1CCCCC1Cn1cncn1` (configuration not stated), the cytotoxicity at 10 µM is -0.575%. On to `COc1ccc(F)c(F)c1C(=O)N1C[C@@H](CN(C)CCO)[C@@H](CO)C1`, for which the cytotoxicity at 10 µM is -1.02%. As to `CCOC(=O)CCCNC(=O)CN1CCN(c2ncccn2)CC1`, the cytotoxicity at 10 µM was -13.3%. With `CNC(=O)NC1CC2(CCNCC2)c2ccc(C)cc21` (configuration not stated), the cytotoxicity at 10 µM was -4.97%. On to `O=C(c1csc(-c2ccco2)n1)N1CCOc2ncccc21`, for which the cytotoxicity at 10 µM is 10.2%. On to `Cn1cc(CN2CCC3(CC2)CC(c2ccncc2)C(=O)N3)cn1` (configuration not stated), for which the cytotoxicity at 10 µM stood at 1.75%.

Consider `N#Cc1ccc(CNC(=O)NC2CCCN(c3ncccn3)C2)cc1` (configuration not stated), for which the cytotoxicity at 10 µM amounted to 5.38%. With `CCN(C)c1ncnc2c1CCN(C(=O)Cc1ccccn1)CC2`, the cytotoxicity at 10 µM was -3.26%.

Take `Cc1cc(CNC2(c3ccccc3F)CC2)no1`: the cytotoxicity at 10 µM was 5.71%. Take `CC[S+]([O-])CCc1nc(CC(C)C)nn1-c1ccc2c(c1)OCCO2` (configuration not stated): the cytotoxicity at 10 µM was 4.24%. Take `CNS(=O)(=O)c1ccc(CNC(=O)c2c(C)oc(C)c2C)cc1`: the cytotoxicity at 10 µM is -17.1%. Under `O=C(CN1CCCC1c1noc(C2CC2)n1)NCCc1ccsc1` (configuration not stated) stands 2.82%. Regarding `CN1CC2(CCN(C(=O)Cc3ccc(O)c(F)c3)CC2)CC1=O`, the cytotoxicity at 10 µM was found to be 1.87%. Consider `Cc1cc2c(o1)CC(C)(C)CC2NC(=O)CNC(=O)C1CC1` (configuration not stated), for which the cytotoxicity at 10 µM is 4.57%. For the compound `O=C(NCC1CCS(=O)(=O)C1)N(Cc1ccccn1)C1CC1` (configuration not stated), the cytotoxicity at 10 µM was -129%. As to `C[C@@H]1C[C@H]2CN(Cc3nccs3)C[C@H]2O1`, the cytotoxicity at 10 µM is -1.22%. Turning to `O=C(c1ccoc1)N1CC[C@H]2C[C@@H](c3ccncn3)O[C@@H]2C1`, the cytotoxicity at 10 µM was -76.1%. For `Cc1cc(NC(=O)CN2CCn3c(C)nnc3C2)no1`, the cytotoxicity at 10 µM was -3.82%. As to `CN1CCC2(Cc3ccccc3CN(C(=O)Cc3cccc(Cl)c3)C2)C1` (configuration not stated), the cytotoxicity at 10 µM amounted to 6.91%. On to `CCc1nc(CN(C)C2CCCN(c3cccnn3)C2)no1` (configuration not stated), for which the cytotoxicity at 10 µM was -5.87%.

As for `COC(=O)Cn1c(=O)[nH]c2cn(-c3cccc(C)c3)c(=O)n21`, the cytotoxicity at 10 µM turned out to be 5.42%. With `O=C(c1cn(-c2ccccc2)nn1)N1CCOCC(O)C1` (configuration not stated), the cytotoxicity at 10 µM came out at 2.35%.

Turning to `CCNc1cc2c(nn1)CCN(C(=O)C1COc3ccccc3O1)C2` (configuration not stated), the cytotoxicity at 10 µM was -6.34%. With `O=C(CCn1cncn1)NC1CCS(=O)(=O)C1` (configuration not stated), the cytotoxicity at 10 µM is -45.4%. The value for `CC(C)C(=O)NCc1ccc(N2CCCC2)nc1` was -18.4%; that for `Cc1cc(=O)n2ncnc2n1CC(O)COCc1ccccc1Cl` (configuration not stated) was 3.52%; that for `CC(C)COCCC(=O)NS(=O)(=O)c1ccc(Cl)s1` was -21.6%. The value for `CN(c1ccccc1)c1ccc(CC2CCCN(CCO)C2)nn1` (configuration not stated) was -9.3%.

With `Cc1[nH]ccc1C(=O)N1CCCC(c2ccc(C(=O)O)cc2)C1` (configuration not stated), the cytotoxicity at 10 µM is -0.591%. Turning to `CC(C)c1ccc(CC(=O)N2CCCC3(CN(C)C(=O)O3)C2)cc1` (configuration not stated), the cytotoxicity at 10 µM is 16.2%. Under `O=C1NCC2(CCCN(Cc3ccccc3OCCO)C2)O1` (configuration not stated) stands -39.2%. As to `CSCc1noc(CNC(=O)C2CCN(C(=O)C3CC3)CC2)n1`, the cytotoxicity at 10 µM was found to be 11.5%.

In the case of `O=C(NCc1ccc(-n2cncn2)nc1)c1cc(Cl)ccn1`, the cytotoxicity at 10 µM amounted to 2.8%.

Consider `Cc1nnc(NCc2ccccc2Cl)c(C#N)c1C`, for which the cytotoxicity at 10 µM is -5.06%. For `Cc1noc(C)c1CN(C)C(=O)c1ccc(O)nc1`, the cytotoxicity at 10 µM is -9.71%. For the compound `CC(C)Cn1ncc2cc(C(=O)N(C)Cc3cccc(O)c3)cnc21`, the cytotoxicity at 10 µM is -4.67%. Under `CN(Cc1ccc([S+](C)[O-])cc1)c1ccc(Br)cn1` (configuration not stated) stands 11.8%; under `CCn1c(N)nc2cc(C(=O)NCCCc3ccccn3)cnc21`, -7.38%. `Cc1nn(C)c(Cl)c1C1CCCN1C(=O)c1ccc(O)nc1` (configuration not stated): the cytotoxicity at 10 µM was -11.2%. In the case of `Cn1ccc(C(=O)N2CCC(Cc3ccc4ncccc4c3)CC2)n1`, the cytotoxicity at 10 µM worked out at 13.7%. Regarding `CC(=O)N1C[C@H]2CCCN(S(=O)(=O)c3ccc(Cl)s3)[C@H]2C1`, the cytotoxicity at 10 µM was -2.32%. With `O=C(c1ccccn1)N1CCC2(CC1)COC(COc1cccnc1)C2` (configuration not stated), the cytotoxicity at 10 µM is -1.98%. Consider `CC(C)O[C@@H]1CC[C@H]2[C@H]1OCCN2C(=O)c1nn(C)c2ccccc12`, for which the cytotoxicity at 10 µM is -0.824%. Consider `O=C(CN1CCc2cncnc2C1)NC1CCCCNC1=O` (configuration not stated), for which the cytotoxicity at 10 µM turned out to be 7.36%. For `CC(C(=O)NCCOc1ccccc1)n1cncn1` (configuration not stated), the cytotoxicity at 10 µM was -6.85%. Consider `CC(=O)N(C)c1nc(Cn2nnnc2C2CCCC2)cs1`, for which the cytotoxicity at 10 µM was found to be 2.11%. The value for `CC(C)n1cc(CN(C)C[C@@H]2CCCN3CCCC[C@H]23)cn1` was 0.276%; that for `COc1ccccc1CC(=O)NCCCN1CCCC1C(=O)N(C)C` (configuration not stated) was -13%; that for `CC(=O)N1CCN(CC(=O)NCCCN(C)c2ccccc2)CC1` was 8.21%. `COc1ncccc1CNC1CCc2c(ccc(=O)n2CC2CC2)C1` (configuration not stated): the cytotoxicity at 10 µM is -110%. In the case of `CCN1CC2(CCC1=O)CCN(C(=O)c1ccc(Cl)cc1O)CC2`, the cytotoxicity at 10 µM was -12.8%. On to `Cc1nn(C)c(Cl)c1C1CCCN1C(=O)c1ccc(N(C)C)nn1` (configuration not stated), for which the cytotoxicity at 10 µM was -9.01%. Turning to `O=C(NCc1ccccn1)c1cncc(C2CCCN2)n1` (configuration not stated), the cytotoxicity at 10 µM came to 3.6%. In the case of `COc1ccc(NC(=O)NCc2ccnc(N(C)C)c2)cn1`, the cytotoxicity at 10 µM is -8.6%. On to `Cc1noc(C)c1CS(=O)(=O)CC(=O)NCCc1cccs1`, for which the cytotoxicity at 10 µM was -1.6%. Regarding `COc1cc2nc(NCc3ccc(C)nc3)nc(N)c2cc1OC`, the cytotoxicity at 10 µM amounted to 2.94%. For the compound `COCc1ccc(OC)c(CNC2CCCNC2=O)c1` (configuration not stated), the cytotoxicity at 10 µM worked out at 3.66%.

As to `CC(=O)N1CCN(c2cnccn2)CC(CO)C1` (configuration not stated), the cytotoxicity at 10 µM worked out at 3.03%. Take `CS(=O)(=O)c1cccc(S(=O)(=O)NCCCN2CCNC(=O)C2)c1`: the cytotoxicity at 10 µM was -5.87%.

As for `O=C(Nc1ccc(I)cc1C(=O)NCCN1CCOCC1)c1cccs1`, the cytotoxicity at 10 µM is -5.09%. As to `c1ncn(CC2CN(Cc3nc(C4CC4)no3)CCO2)n1` (configuration not stated), the cytotoxicity at 10 µM was -8.45%. As for `CNC(=O)[C@H]1C[C@@H]2CN(C(=O)c3cnc(C)cn3)C[C@@H]2N1C`, the cytotoxicity at 10 µM was -108%. The value for `CC(C)(C)OC(=O)N1CSC[C@@H]1C(=O)NCc1ccc(C#N)cc1` was 11.6%; that for `Cc1nc(CN2CCN(C(C)c3nc(C4CC4)no3)CC2)oc1C` (configuration not stated) was -5.95%; that for `CNc1cncc(C2CCCN2C(=O)c2ccc3c(c2)CCC3)n1` (configuration not stated) was -15.1%. For `CCn1nccc1C(=O)Nc1nc(C)c(C(C)=O)s1`, the cytotoxicity at 10 µM amounted to 1.28%. `CC1=N[C@@]2(CC[C@@H]3CN(C(=O)NC(C)C)C[C@@H]32)C(=O)N1CC(C)C`: the cytotoxicity at 10 µM came to 7.74%. As for `O=C(Cc1ccc2c(c1)CCO2)Nc1ccc(-n2cncn2)nc1`, the cytotoxicity at 10 µM came out at 3.62%. Regarding `CCCNC(=O)CN(C)C1CCN(c2ccc(Cl)cc2)CC1`, the cytotoxicity at 10 µM came to 1.41%.

`N#Cc1ccc(NC(=O)N2CCCCC2CN2CCCC2=O)cc1` (configuration not stated): the cytotoxicity at 10 µM was 4.65%.

`Cc1nc(CCN(C)C(=O)CN2CCCCCC2)no1`: the cytotoxicity at 10 µM worked out at 5.33%. Consider `CCOc1ncc(NC(=O)c2ccco2)c(OCC)n1`, for which the cytotoxicity at 10 µM was -1.76%. Turning to `Cc1nnc(NC(=O)CN(C)CC2CCCN2c2cccnn2)s1` (configuration not stated), the cytotoxicity at 10 µM was -15%. As to `Cc1cccc(C2(CNC(=O)c3ccnc(N(C)C)c3)CCOCC2)c1`, the cytotoxicity at 10 µM worked out at 2.85%.

For the origin of these results see ChEMBL document CHEMBL4513216, “Probing the Open Global Health Chemical Diversity Library for Multistage-Active Starting Points for Next-Generation Antimalarials” (ACS Infect Dis, 2020).
